From ChEMBL document CHEMBL1255198, “Expanding the diversity of allosteric bcr-abl inhibitors” (J Med Chem, 2010)
pEC50: −log10 of the molar value.

experiment: Cytotoxicity against mouse BA/F3 cells; assay type: cell-based; settings: BaF3
Procedure, shortened: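 Parental IL-3-dependent murine Ba/F3 cells grown at 37 °C, 5% CO₂ in RPMI 1640 with 10% FBS, 1% L-glutamine and 10% WEHI-conditioned medium as IL-3 source. Growth after 48 h read by CellTiter-Glo luminescence.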

Structure (SMILES)	pEC50
CCCn1ncc2c(Nc3ccc(OC(F)(F)F)cc3)ncnc21	5.18
CNC(=O)c1cccc(-c2cc(Nc3ccc(OC(F)(F)F)cc3)ncn2)c1	< 5.00
O=C(NCCO)c1cccc(-c2cc(Nc3ccc(OC(F)(F)F)cc3)ncn2)c1	< 5.00
FC(F)(F)c1ccc(Nc2cc(-c3ccncc3)ncn2)cn1	< 5.00
NC(=O)Cn1ncc2c(Nc3ccc(OC(F)(F)F)cc3)ncnc21	5.48
OCCn1cc2c(Nc3ccc(OC(F)(F)F)cc3)ncnc2n1	< 5.00
O=C(O)c1cc2c(Nc3ccc(OC(F)(F)F)cc3)ncnc2s1	< 5.00
FC(F)(F)Oc1ccc(Nc2ncnc3nn(Cc4ccccc4)cc23)cc1	< 5.00
NS(=O)(=O)c1ccc(-c2cc(Nc3ccc(OC(F)(F)F)cc3)ncn2)cc1	< 5.00
FC(F)(F)Oc1ccc(Nc2ncnc3c2cnn3Cc2ccccc2)cc1	< 5.00
CC(C)Cn1cc(-c2cc(Nc3ccc(OC(F)(F)F)cc3)ncn2)cn1	< 5.00
NC(=O)c1cccc(Nc2cc(Nc3ccc(OC(F)(F)F)cc3)ncn2)c1	< 5.00
FC(F)(F)Oc1ccc(Nc2ncnc3c2cnn3C2CCCCC2)cc1	5.03
FC(F)(F)Oc1ccc(Nc2cc(N3CCOCC3)ncn2)cc1	< 5.00
NC(=O)c1ccc(Cn2ncc3c(Nc4ccc(OC(F)(F)F)cc4)ncnc32)cc1	< 5.00
FC(F)(F)Oc1ccc(Nc2ncnc3[nH]ccc23)cc1	< 5.00
FC(F)(F)c1ccc(Nc2cc(-c3ccncc3)ncn2)cc1	< 5.00
Cc1nc(C)c(Cn2ncc3c(Nc4ccc(OC(F)(F)F)cc4)ncnc32)s1	< 5.00
Cc1c(NCCN2CCOCC2)ncnc1Nc1ccc(OC(F)(F)F)cc1	< 5.00
CN(c1ccc(OC(F)(F)F)cc1)c1cc(-c2ccncc2)ncn1	< 5.00
Cc1ccc(C(=O)Nc2cccc(C(F)(F)F)c2)cc1NC(=O)c1cc2c(Nc3ccc(OC(F)(F)F)cc3)ncnc2s1	5.05

Structure (SMILES)	pEC50
CS(=O)(=O)c1cccc(-c2cc(Nc3ccc(OC(F)(F)F)cc3)ncn2)c1	< 5.00
FC(F)(F)Oc1ccc(Nc2cc(-c3cnn(Cc4cccnc4)c3)ncn2)cc1	< 5.00
FC(F)(F)Oc1ccc(Nc2ncnc3c2cnn3Cc2ccncc2)cc1	< 5.00
Cn1ccc2c(Nc3ccc(OC(F)(F)F)cc3)ncnc21	< 5.00
FC(F)(F)Oc1ccc(Nc2cc(-c3cn[nH]c3)ncn2)cc1	< 5.00
FC(F)(F)Oc1ccc(Nc2ccc(NCCN3CCOCC3)nn2)cc1	< 5.00
Cc1nc(-c2cc(Nc3ccc(OC(F)(F)F)cc3)ncn2)cs1	< 5.00
O=C(NCCN1CCOCC1)c1cccc(-c2cc(Nc3ccc(OC(F)(F)F)cc3)ncn2)c1	< 5.00
FC(F)(F)Oc1ccc(Nc2cc(-c3ccnc4[nH]ccc34)ncn2)cc1	5.16
FC(F)(F)Oc1ccc(-c2cc(NCCN3CCOCC3)ncn2)cc1	< 5.00
FC(F)(F)Oc1ccc(Nc2cc(NCCCN3CCOCC3)ncn2)cc1	< 5.00
FC(F)(F)Oc1ccc(Nc2ncnc3c2cnn3CC2CCOC2)cc1 (stereo not drawn)	< 5.00
FC(F)(F)Oc1ccc(Nc2ncnc3c2cnn3Cc2cccnc2)cc1	< 5.00
FC(F)(F)Oc1ccc(Nc2ncnc3c2ccn3CCN2CCOCC2)cc1	< 5.00
CCn1cc2c(Nc3ccc(OC(F)(F)F)cc3)ncnc2n1	< 5.00
CCn1ncc2c(Nc3ccc(OC(F)(F)F)cc3)ncnc21	< 5.00
NC(=O)Cn1cc2c(Nc3ccc(OC(F)(F)F)cc3)ncnc2n1	< 5.00
COc1ccc(Nc2cc(-c3ccncc3)ncn2)cc1	< 5.00
COCCCNC(=O)CCn1ccc2c(Nc3ccc(OC(F)(F)F)cc3)ncnc21	< 5.00
FC(F)(F)Oc1ccc(Nc2ncnc3nn(Cc4cccnc4)cc23)cc1	< 5.00
FC(F)(F)Oc1ccc(Nc2cc(-c3ccc4[nH]ccc4c3)ncn2)cc1	< 5.00

Structure (SMILES)	pEC50
CS(=O)(=O)Nc1ccc(-c2cc(Nc3ccc(OC(F)(F)F)cc3)ncn2)cc1	5.66
FC(F)(F)Oc1ccc(Nc2cc(NCCN3CCOCC3)ncn2)cc1	< 5.00
NC(=O)c1cccc(Oc2cc(Nc3ccc(OC(F)(F)F)cc3)ncn2)c1	< 5.00
CN1CCN(C(=O)c2cc3c(Nc4ccc(OC(F)(F)F)cc4)ncnc3s2)CC1	5.57
FC(F)(F)Oc1ccc(Nc2cc(-c3ccncc3)ncn2)cc1	< 5.00
FC(F)(F)Oc1ccc(Nc2ncnc3nn(C4CCCCC4)cc23)cc1	< 5.00
O=C(c1cccc(-c2cc(Nc3ccc(OC(F)(F)F)cc3)ncn2)c1)N1CCOCC1	< 5.00
Nc1cccc(-c2cc(Nc3ccc(OC(F)(F)F)cc3)ncn2)c1	< 5.00
O=C(c1cc2c(Nc3ccc(OC(F)(F)F)cc3)ncnc2s1)N1CCC(O)CC1	< 5.00
Cc1c(-c2cc(Nc3ccc(OC(F)(F)F)cc3)ncn2)cnn1-c1ccccc1	< 5.00
Fc1ccc(Nc2cc(-c3ccncc3)ncn2)cc1	< 5.00
Cc1nn(C)c(C)c1-c1cc(Nc2ccc(OC(F)(F)F)cc2)ncn1	< 5.00
FC(F)(F)Oc1cccc(Nc2cc(NCCN3CCOCC3)ncn2)c1	< 5.00
NC(=O)c1ccc(-c2cc(Nc3ccc(OC(F)(F)F)cc3)ncn2)cc1	< 5.00
O=C(c1cc2c(Nc3ccc(OC(F)(F)F)cc3)ncnc2s1)N1CCN(N2CCCC2)CC1	5.24
CCCn1cc2c(Nc3ccc(OC(F)(F)F)cc3)ncnc2n1	< 5.00
FC(F)(F)Oc1ccc(Nc2ccnc(NCCN3CCOCC3)n2)cc1	< 5.00
NC(=O)c1cccc(-c2cc(Nc3ccc(OC(F)(F)F)cc3)ncn2)c1	< 5.00
Cn1cc(-c2cc(Nc3ccc(OC(F)(F)F)cc3)ncn2)cn1	< 5.00
COc1ccc(Cn2ccc3c(Nc4ccc(OC(F)(F)F)cc4)ncnc32)cc1	< 5.00
FC(F)(F)Oc1ccc(Nc2cncc(NCCN3CCOCC3)n2)cc1	< 5.00

Structure (SMILES)	pEC50
NC(=O)CCn1ccc2c(Nc3ccc(OC(F)(F)F)cc3)ncnc21	< 5.00
FC(F)(F)c1ccc(Nc2cc(NCCN3CCOCC3)ncn2)cc1	< 5.00
FC(F)(F)Oc1ccc(Nc2ncnc(NCCN3CCOCC3)n2)cc1	< 5.00
FC(F)(F)Oc1ccc(CNc2cc(NCCN3CCOCC3)ncn2)cc1	< 5.00
OCCn1ncc2c(Nc3ccc(OC(F)(F)F)cc3)ncnc21	< 5.00
COC(=O)c1cc2c(Nc3ccc(OC(F)(F)F)cc3)ncnc2s1	< 5.00
FC(F)(F)Oc1ccc(Nc2nccc(NCCN3CCOCC3)n2)cc1	< 5.00
NC(=O)c1ccccc1-c1cc(Nc2ccc(OC(F)(F)F)cc2)ncn1	< 5.00
FC(F)(F)Oc1ccc(Nc2ncnc3[nH]ncc23)cc1	< 5.00
FC(F)(F)Oc1ccc(Oc2cc(NCCN3CCOCC3)ncn2)cc1	< 5.00
CC(C)(C)n1ncc2c(Nc3ccc(OC(F)(F)F)cc3)ncnc21	5.14
Cc1nc(NCCN2CCOCC2)cc(Nc2ccc(OC(F)(F)F)cc2)n1	5.95
O=C(NCCO)c1cc2c(Nc3ccc(OC(F)(F)F)cc3)ncnc2s1	< 5.00
NS(=O)(=O)c1cccc(-c2cc(Nc3ccc(OC(F)(F)F)cc3)ncn2)c1	< 5.00
FC(F)(F)Oc1ccc(Nc2cc(-c3cccc4[nH]ccc34)ncn2)cc1	5.42
COc1ccc(Nc2cc(NCCN3CCOCC3)ncn2)cc1	< 5.00
CCNC(=O)c1cc2c(Nc3ccc(OC(F)(F)F)cc3)ncnc2s1	< 5.00
O=C(c1cc2c(Nc3ccc(OC(F)(F)F)cc3)ncnc2s1)N1CCNCC1	5.39
OCc1cc2c(Nc3ccc(OC(F)(F)F)cc3)ncnc2s1	< 5.00
FC(F)(F)Oc1ccc(Nc2cc(-n3ccnc3)ncn2)cc1	< 5.00
CN(c1ccc(OC(F)(F)F)cc1)c1cc(NCCN2CCOCC2)ncn1	< 5.00

experiment: Inhibition of Bcr-Abl E255K mutant in mouse BA/F3 cells assessed as cell growth inhibition; settings: BaF3

pEC50	Structure (SMILES)
6.24	O=C(NCCO)c1cccc(-c2cc(Nc3ccc(OC(F)(F)F)cc3)ncn2)c1
6.51	NS(=O)(=O)c1ccc(-c2cc(Nc3ccc(OC(F)(F)F)cc3)ncn2)cc1
6.28	FC(F)(F)Oc1ccc(Nc2cc(-c3cn[nH]c3)ncn2)cc1
5.91	FC(F)(F)Oc1ccc(Nc2ncnc3c2ccn3CCN2CCOCC2)cc1
6.44	CS(=O)(=O)Nc1ccc(-c2cc(Nc3ccc(OC(F)(F)F)cc3)ncn2)cc1
5.88	CN1CCN(C(=O)c2cc3c(Nc4ccc(OC(F)(F)F)cc4)ncnc3s2)CC1
6.22	NC(=O)c1cccc(-c2cc(Nc3ccc(OC(F)(F)F)cc3)ncn2)c1
5.79	OCCn1ncc2c(Nc3ccc(OC(F)(F)F)cc3)ncnc21
6.30	CC(C)(C)n1ncc2c(Nc3ccc(OC(F)(F)F)cc3)ncnc21
